Laboratory results: the RNAGym collection of RNA variant scans (doi:10.1126/science.aae0568)
Variants at the floor of the assay were thinned out.

B1: tRNA (parent)
chain: GUUCCGUUGGCGUAAUGGUAACGCGUCUCCCUCCUAAGGAGAAGACUGCGGGUUCGAGUCCCGUACGGAACG

Variants of: B1
Test: yeast fitness relative to wild type (ratio to wild type); higher = fitter; tRNA-Arg(CCU), competitive growth, 37 C, YPD
Procedure, shortened: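 Amplicons of the tRNA-Arg(CCU) gene were sequenced, 100-nucleotide paired-end, from the start population and from each end population of a pooled yeast competition. The competition, in six parallel replicates, lasted 24 hours in YPD at 37°C. Fitness relative to wild type was calculated from changes in genotype frequencies. Genotypes had to have ≥ 100 starting reads, and estimates < 0.5 were set to 0.5.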

| Variant | yeast fitness |
| --- | --- |
| U7G C27U C33U A57U | ≤ 0.5 |
| U7G G12C G23C C29G C60A | ≤ 0.5 |
| U7G G23C C30G A36U C61U A65U | 0.527 |
| U8A A37G G41C A43U | ≤ 0.5 |
| U8A C22U G56A U59A | ≤ 0.5 |
| U8A A15C A20C U28C | ≤ 0.5 |
| U8A C11U A20C A70U | ≤ 0.5 |
| U8A A15U C27G A36G A70C | ≤ 0.5 |
| U8A C31A C33G | 0.542 |
| U8A C11A C27U | 0.546 |
| U8A C11U A37U U64A | 0.545 |
| U7G U8G C31U U35A U47C | ≤ 0.5 |
| U8A G25A C29G A37C A65U | ≤ 0.5 |
| U8A C31G C55U G67C | ≤ 0.5 |
| U8A G9A G67A | 0.553 |
| U8A C24U A40U A42C A45U C49U | ≤ 0.5 |
| U8A G23A | 0.597 |
| U8A C24A U64A | ≤ 0.5 |
| U8A C11U A15G G63C | ≤ 0.5 |
| U7G G18C C31A | ≤ 0.5 |
| U8A U13A A14C G56C | ≤ 0.5 |
| U8A A21C C29A G39A U54G G58C | ≤ 0.5 |
| U7G G58A | 0.942 |
| U8A A20C A43U A69C | ≤ 0.5 |

| Variant | yeast fitness |
| --- | --- |
| U8A A21G | 0.681 |
| U7G G12C G23C C29G | 0.739 |
| U7G G12A G25A C33G C62U | ≤ 0.5 |
| U8A G10C A20U G41U G51C | ≤ 0.5 |
| U8A A43C G44C | ≤ 0.5 |
| U8A C60A | ≤ 0.5 |
| U7G G63A G67C | ≤ 0.5 |
| U8A G18C C24A U32C A69U | 0.565 |
| U8A C29A U54C | ≤ 0.5 |
| U8A C29U C34U C49A G67A | ≤ 0.5 |
| U7G G9A | 0.827 |
| U8A A21G A36G | 0.65 |
| U8A A42U C62A A70C | ≤ 0.5 |
| U8A A40C C46U G52A | ≤ 0.5 |
| U8A A69G | 0.604 |
| U8A A69U | 0.719 |
| U8A A69C | 0.915 |
| U7G C61U G68A | 0.533 |
| U7G C27G A40U G68C | ≤ 0.5 |
| U8A C11U U47G G67A | ≤ 0.5 |
| U8A G18C C24A C29U U32C | ≤ 0.5 |
| U8A C22G C55G | 0.651 |
| U8A G18A C34U A42C | ≤ 0.5 |
| U8A G12C A21C C27G C31U G52A | 0.59 |

| Variant | yeast fitness |
| --- | --- |
| U8A G18A | 0.578 |
| U8A G18C C27U G51C C55A C62U A65U A69U | 0.647 |
| U8A C29G A40G G63A | ≤ 0.5 |
| U7G G67C | 0.856 |
| U7G C11G C33G G56C C62G | ≤ 0.5 |
| U8A A42U U47C C55G | ≤ 0.5 |
| U7G G9A A43C | 0.515 |
| U8A A21C A42U G50A | ≤ 0.5 |
| U8A A40G A42U A45U U59G | ≤ 0.5 |
| U8A C66A G68C | ≤ 0.5 |
| U8A C27A A37U A57U | ≤ 0.5 |
| U8A C24A C30U C31U G48C | 0.58 |
| U8A C30G U59A | ≤ 0.5 |
| U8A G18A C30A U32A U35G A65C | ≤ 0.5 |
| U8A A70U | 0.813 |
| U8A C24A U28C G56A | 0.556 |
| U8A G9A A37U C46U C61U C66U | ≤ 0.5 |
| U7G U54C | 0.905 |
| U8A G12A G44A C60U G67C | ≤ 0.5 |
| U7G C11G C34U A40G G41A | ≤ 0.5 |
| U7G C11G C34U G41A A65C C66U | ≤ 0.5 |
| U7G C55G G63A G68C | 0.525 |
| U8A A57U | 0.502 |
| U8A C34A A65U | ≤ 0.5 |

| Variant | yeast fitness |
| --- | --- |
| U8A A21U C30U G48A G67C A69U | ≤ 0.5 |
| U7G G44C | 0.666 |
| U8A G18C G41A | ≤ 0.5 |
| U8A G25A U26A A42C | ≤ 0.5 |
| U8A C27G G39A C46U G67A | ≤ 0.5 |
| U8A G44C A57U | ≤ 0.5 |
| U8A A40C | 0.774 |
| U7G G12A U13C C33U C34U A42C G50A | ≤ 0.5 |
| U8A G67A | 0.586 |
| U7G G23C U54A A57C A70U | ≤ 0.5 |
| U8A G44A U64C C66A | ≤ 0.5 |
| U7G C22U G51C G58A | ≤ 0.5 |
| U7G C49U | 0.957 |
| U7G C49G | 0.729 |
| U7G G56A | 1.06 |
| U8A G17A C31U C33U C34U C46G C62A | ≤ 0.5 |
| U7G C24G C27U C29A | 0.6 |
| U7G C46U C60A G67A | ≤ 0.5 |
| U8A U19C A21C C66U | ≤ 0.5 |
| U8A C11U A20C | ≤ 0.5 |
| U8A G25C A37C | ≤ 0.5 |
| U8A C31G A42C C55U G68A | ≤ 0.5 |
| U8A A36C U53C | ≤ 0.5 |
| U7G C22G | 0.726 |

| Variant | yeast fitness |
| --- | --- |
| U7G C22A | 0.653 |
| U8A C22G A36U | ≤ 0.5 |
| U7G U54C C55G | ≤ 0.5 |
| U8A C31A | 0.605 |
| U8A C22U A69C A70C | 0.595 |
| U8A G18A C30G A40C U47C G52A | ≤ 0.5 |
| U7G C33U A42C A43C C49U A69U | ≤ 0.5 |
| U8A C24G G41C A65G | ≤ 0.5 |
| U8A A40C C46U | ≤ 0.5 |
| U7G C55G G68C | 0.6 |
| U8A A15C G18C C49U | 0.603 |
| U8A C24U A40U A42C A45U | 0.563 |
| U7G U13C G52A A57C A65C | ≤ 0.5 |
| U8A G25C U35A | ≤ 0.5 |
| U8A | 0.741 |
| U7G C27U A57C A70U | ≤ 0.5 |
| U8A G25C A37C C66U | ≤ 0.5 |
| U8A G12A A14C A57U G67C | ≤ 0.5 |
| U8A C46A G68C | ≤ 0.5 |
| U8A A14C C49G A70U | 0.515 |
| U7G C11G C34U G41A U64A | ≤ 0.5 |
| U8A C24U U47C | 0.575 |
| U7G C61A | 0.708 |
| U8A C11A A14G C24A C29A C34U C61G A65C | ≤ 0.5 |

| Variant | yeast fitness |
| --- | --- |
| U8A C31G C46U C60A | ≤ 0.5 |
| U8A G39C A70C | 0.751 |
| U7G G12A | 0.816 |
| U8A G10C C66U | ≤ 0.5 |
| U7G G48A G68U A70C | 0.541 |
| U8A U26A C55G | ≤ 0.5 |
| U7G C61U A70G | 0.669 |
| U8A A65C A70U | 0.525 |
| U7G G68C | 0.895 |
| U8A G9C G38A A40C | ≤ 0.5 |
| U7G C27U C33U C66U | ≤ 0.5 |
| U7G C29A A69G | ≤ 0.5 |
| U7G C46U | 0.987 |
| U8A A42C G52C | ≤ 0.5 |
| U8A C29U C31A G38A | ≤ 0.5 |
| U7G C11G C34U G41A C49U | ≤ 0.5 |
| U8A U32G A37G G63U A70U | ≤ 0.5 |
| U8A C11U C31G G38C A40C G56A | ≤ 0.5 |
| U8A U26G | 0.666 |
| U8A U26C | 0.646 |
| U8A U26A | 0.733 |
| U8A C29G A70G | ≤ 0.5 |
| U8A C66G G68C | ≤ 0.5 |
| U8A C34G A37U A42U A57G | ≤ 0.5 |

| Variant | yeast fitness |
| --- | --- |
| U8A G12C U47A C62U | 0.545 |
| U8A C30A A65G | 0.543 |
| U8A G38A | 0.652 |
| U7G G25C G58C | 0.558 |
| U8A G18A G41C A57G | ≤ 0.5 |
| U8A G9A C60G | ≤ 0.5 |
| U7G G10C | 0.709 |
| U8A G18C C27U U32C C66G A70U | ≤ 0.5 |
| U8A G18A U32C | ≤ 0.5 |
| U7G C34A C46G A65C | 0.746 |
| U8A A15G C27A | 0.549 |
| U8A C31U C60A C62G A70C | ≤ 0.5 |
| U7G U28C U59C U64C A70C | ≤ 0.5 |
| U8A U47A C60A | ≤ 0.5 |
| U8A G48A | 0.666 |
| U8A C11U U47G | ≤ 0.5 |
| U7G C11U U16A | 0.518 |
| U8A C11A A36G C61G A69G | ≤ 0.5 |
| U8A A20C C31U | ≤ 0.5 |
| U8A C29G A40G | 0.639 |
| U8A A15U C29U | ≤ 0.5 |
| U8A A15U C61U | ≤ 0.5 |
| U7G G48A A69C | 0.697 |
